An excerpt weighted towards active compounds, which were near 9.2% of everything screened.
HCT116 bCat-KO – beta-catenin-lacking colon tumor cell growth suppression | HCT116 beta-catenin knockout viability, CellTiter-Glo, 60 h; hits give low values | viability, % at 10 µM | actives 1.5% (n = 140,000);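 active = viability at or under a set limit, the compound median less 4 SD, cut at about 6% in these data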;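 note: 0% = Hyamine 1622 control at 20 µM and 100% = untreated cell control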
HCT116 PTEN-null – PTEN-deleted cell growth suppression; HCT116 PTEN-null viability, CellTiter-Glo, 60 h; hits give low values; viability, % at 10 µM; actives 1.2% (n = 140,000); AID 827;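 active = viability at or below a set limit, 4 SD under the median of all tested compounds, cut at about 3.7% in these data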;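 note: PTEN knockout HCT116 line with beta catenin targeted HCT116 as companion control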
Autophagy mod – autophagy modulation, high-content screen. MEF GFP-LC3 puncta imaging; test concentration mostly 10 µM. calls only at 10 µM (by protocol). actives 0.98% (n = 190,000);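 active = percentage of spot-positive cells more than 3 SD above its plate mean, without a fluorescence outlier flag or 80% toxicity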;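 note: spot-positive cell cutoff set from DMSO-treated cells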
L major viab – reduces viability of Leishmania major promastigotes. AID 1063. inhibition, % at 10 µM. resazurin fluorescence viability. actives 9% (n = 200,000); in the data active = inhibition above about 50%;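 note: promastigotes grown with compound for 44 hours at 28 °C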
Dynein transport – dynein cargo transport inhibition; 3617.4 mouse cells, GR-EGFP nuclear translocation imaging; test concentration mostly 20 µM; stimulated with dexamethasone, 1 µM; hits give low values; actives 0.47% (n = 220,000); AID 1381; z-score, hits read low;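 active = plate z-score of nuclear minus cytoplasmic receptor signal below a set negative limit, without overly bright fluorescence or cell loss, cut at about -3.5 in these data, passing the limit was not always enough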;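 note: z-score of nuclear minus cytoplasmic ring GR-EGFP intensity difference per well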
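medium = tetracycline-free induction medium containing charcoal-stripped FBS | probe or stimulus = dexamethasone, 1.0 µM final | timing = 48 h induction, then 1 h compound, then 30 min agonist, 37 °C | detection = automated 10x imaging of fixed Hoechst-stained cells | read-out basis = nuclear versus cytoplasmic GR-EGFP signal, averaged per well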
* marks the source's active call; other numbers are inactive results; i = inactive; . = not tested or not shown; + = active, no number.

SMILES | HCT116 bCat-KO | HCT116 PTEN-null | Autophagy mod | L major viab | Dynein transport
Cc1ccc(Oc2nc(CN3CCOCC3)nc3sc4c(c23)CCC(C)C4)cc1C (centres undefined) | 41 | 36 | i | 97* | 0.62
O=C(COC(=O)/C(=C/c1cccs1)c1cccs1)NC(c1ccccc1)c1ccccc1 | 92 | 84 | i | 97* | 0.062
O=C(N/N=C/c1cc([N+](=O)[O-])ccc1O)C1CCCCC1 | 26 | 18 | i | 97* | 2.3
COC(=O)C1=NNC(C(=O)c2ccco2)C1c1ccc(OC)cc1 (centres undefined) | . | . | i | -6 | -0.42
COc1cc(/C=N/NC(N)=S)ccc1OCc1ccc(C)cc1 | 68 | 58 | i | 100* | -0.83
O=C(C1=C[C@@H](c2csc3ccccc23)C[C@@H](OCc2ccc(CO)cc2)O1)N1CCN(Cc2ccccc2)CC1 | . | . | i | 51* | 0.42
O=C(CCC(=O)N1CCN(S(=O)(=O)c2ccc(Cl)cc2)CC1)Nc1ccc2ccccc2c1 | 78 | 72 | i | 81* | -0.15
Cc1ccc(-c2[nH]c(-c3ccc(Cl)cc3)nc2SCC(=O)NCC2CCCO2)cc1 (centres undefined) | 45 | 57 | i | 70* | 0.05
O=C(NCCc1ccccc1)C(=O)NCC1CCNCC1 | . | . | i | -4 | -0.1
COc1ccc2oc(=O)c(-c3nc4ccccc4o3)cc2c1 | 94 | 98 | i | 98* | -0.11
Cc1cccc(N2N=C(C(=O)N3CC(=O)Nc4ccccc43)CCC2=O)c1 | . | . | i | -3 | 0.85
O=C(NCCSCc1ccccc1)c1ccc(F)cc1 | 96 | 95 | i | -3 | -0.17
Cc1ccc(/C=N/NC(=O)CCn2nc(C)cc2C)c(C)c1 | . | . | i | 3 | -1.3
CC(c1ccccc1)N1CCC(CNC(=S)Nc2cccc(Cl)c2)C1 (centres undefined) | . | . | i | 95* | -0.58
Cc1cscc1NC(=O)/C=C/C(=O)O | . | . | . | . | 1.3
Cc1cccc(OCC(O)CN2CCN(C3CCCCC3)CC2)c1 (centres undefined) | 82 | 102 | i | 91* | -1.3
Cc1ccc(O)c(-c2cc(C(=O)Nc3ccc(S(=O)(=O)Nc4nccc(C)n4)cc3)[nH]n2)c1 | . | . | . | . | -0.056
O=C1NC(=O)C(c2cn(-c3ccccc3)nc2-c2ccc(F)cc2)N1 (centres undefined) | 85 | 99 | i | -2 | 0.013
Cc1nc2cc(N3CCCCC3)c(NC(=O)c3ccncc3)cc2c(=O)n1Cc1ccccc1 | 4.4* | 4 | i | 2 | 0.64
CN1CC(=O)N(CC(=O)N2CCC(Cc3ccccc3)CC2)C1=O | . | . | i | -3 | -0.86
CC(=O)Nc1ccc(NC(=O)Cn2c(=O)n(-c3ccc(C)cc3)c(=O)c3oc4ccccc4c32)cc1 | . | . | i | 0 | 0.086
O=C(CSc1nnc(Cc2cccs2)n1-c1ccccc1)NCc1ccc2c(c1)OCO2 | 90 | 96 | i | 13 | -0.051
O=C(c1ccccn1)c1cc2ccccc2n1S(=O)(=O)c1ccccc1 | 93 | 87 | i | 34 | 0.3
Cc1ccccc1OCCCCCn1ccnc1 | 21 | 28 | i | 100* | -0.52
CCOC(=O)c1c(N)n(CCOC(=O)c2cccs2)c2nc3ccccc3nc12 | 82 | 70 | i | 60* | 0.48
SMILES | HCT116 bCat-KO | HCT116 PTEN-null | Autophagy mod | L major viab | Dynein transport
c1ccc2c(c1)C(=NCC1CCCO1)NC2=NCC1CCCO1 (centres undefined) | 88 | 94 | i | 5 | -0.36
CCc1ccc(C(C(=O)NCCOC)N(C(=O)Cn2nnc3ccccc32)c2cccnc2)cc1 (centres undefined) | 102 | 82 | i | -2 | -1.4
CCNC(=O)/C(=C\c1ccccc1)NC(=O)/C=C/c1ccccc1 | 96 | 93 | i | 85* | 1.7
COc1ccc([N+](=O)[O-])cc1NC(=O)c1cn(-c2ccc(Cl)cc2)c(=O)c2ccccc12 | 80 | 82 | i | 60* | -0.013
CC1C(=O)N(c2ccc(S(=O)(=O)N(C)C)cc2)C1(/C=C/c1ccccc1)C(=O)NC1CCCC1 (centres undefined) | 66 | 65 | i | 54* | 0.36
CCC(C)N(C)C1CCN(C(=S)Nc2cccc(OC)c2)CC1 (centres undefined) | . | . | i | 11 | 0.44
Cn1c(SCC(=O)NCc2cccs2)nnc1-c1ccc(O)cc1 | . | . | i | -10 | -0.68
COc1cc(/C=N\NC(=O)C2CC3C=CC2C3)ccc1O (centres undefined) | 87 | 109 | i | 18 | -0.014
O=C(COC(=O)c1cncc(Br)c1)NCc1ccc2c(c1)OCO2 | . | . | i | -8 | 0.29
COc1ccc(C)cc1C(=O)CCC(=O)Nc1ccccc1N1CCOCC1 | 1.2* | 1.2* | i | -5 | -0.86
O=C(O)c1cn(-c2ccc(F)c(F)c2)c2c(F)c(F)c(F)c(F)c2c1=O | 65 | 76 | i | 0 | -6.4*
Cc1[nH]n(-c2ccccc2)c(=O)c1/C=N/O | 106 | 100 | i | -2 | 1.1
O=C(Nc1ccc2oc(-c3cccnc3)nc2c1)c1ccc([N+](=O)[O-])o1 | . | . | i | 100* | 1.6
O=C(NCCc1c[nH]c2ccccc12)/C(=C\c1ccco1)NC(=O)c1ccco1 | 91 | 93 | i | 56* | 0.069
COc1cc(CNCCC2CCOC(C)(C)C2)ccc1O (centres undefined) | 92 | 110 | i | 57* | 1.4
Cc1ccccc1NC(=O)c1cccc(NC(=O)CCC(=O)O)c1 | . | . | i | -6 | -0.56
Cc1cc(N)n(-c2ncnc3scc(-c4ccc(Cl)cc4)c23)n1 | 86 | 97 | i | -1 | 0.51
CCN(CC)CC(C)(C)COC(=O)c1oc2ccccc2c1C | . | . | . | . | -0.16
O=C(CC1SC(=O)N(c2ccccc2)C1=O)Nc1ccccc1 (centres undefined) | 90 | 96 | i | -2 | -0.54
O=C(CCl)N(c1ccccc1)C1CCS(=O)(=O)C1 (centres undefined) | 8 | 4 | i | 14 | 0.93
O=C(CCN1CCN(CCO)CC1)Nc1ccc(OCc2ccccc2)cc1 | 90 | 90 | i | 61* | -0.048
CN(c1ccccc1)S(=O)(=O)c1ccc(C(=O)Nc2nnc(C3CC3)s2)cc1 | . | . | . | . | 0.31
C#CCSc1nnc(CSc2nc3ccccc3s2)n1-c1ccccc1 | 81 | 83 | i | 50* | -0.056
COc1ccc(-c2cc3nc(C)c(CCC(=O)NCc4ccc(F)cc4)c(C)n3n2)c(OC)c1 | . | . | i | 93* | 0.58
CC(C)Oc1ccc2ccccc2c1C=O | 94 | 101 | i | 0 | 2
CCOc1ccc(C(=O)Nc2cccc(-c3nc4ccccc4[nH]3)c2C)cc1[N+](=O)[O-] | 84 | 92 | i | 51* | 0.058
Cc1ncc(CN2CCC(CO)(CCc3ccccc3)CC2)s1 | . | . | i | 84* | -0.81
CN(CC(=O)Nc1ccc(Cl)cc1)CC(=O)Nc1ccc(F)c(F)c1F | 80 | 82 | i | 1 | 0.28
Cc1ccc(-n2c(C)cc(C(=O)COC(=O)C3=NNC(=O)CC3)c2C)cc1 | 95 | 94 | i | 95* | -0.4

Compound activity (PubChem)
